B1: tRNA (parent)
chain: GUUCCGUUGGCGUAAUGGUAACGCGUCUCCCUCCUAAGGAGAAGACUGCGGGUUCGAGUCCCGUACGGAACG

This sample holds only a part of the variants without activity.

Variants of B1 are the subject of the data set. Description: yeast fitness relative to wild type (ratio to wild type); higher = fitter; tRNA-Arg(CCU), competitive growth, 37 C, YPD. In outline: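 Variants of the tRNA-Arg(CCU) gene were chemically synthesised with a 3% per-site mutation rate across 69 sites and placed at the native genomic locus in Saccharomyces cerevisiae. Six parallel replicates of the pooled strains were competed in YPD at 37°C for 24 hours, and gene amplicons from the start and end populations were read by 100-nucleotide paired-end sequencing. Darwinian fitness relative to wild type was derived from changes in genotype frequencies. Genotypes required ≥ 100 starting reads, and estimates < 0.5 were set to 0.5.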
Take U3C A21G C46A G56A: the yeast fitness was ≤ 0.5.

Consider U3A G18A, for which the yeast fitness was determined as 0.661.

With U3C A14G C29G A37U A42G, the yeast fitness was 0.609.

U3A U13C C29A U32A A43G G67C: the yeast fitness is ≤ 0.5.

In the case of U3A U16C C33G C46U, the yeast fitness was ≤ 0.5.

Consider U3A C61U G67A, for which the yeast fitness was found to be 0.562.

For the variant U3C A14C A45C, the yeast fitness is ≤ 0.5.

On to U3A C30U C31U G52A, for which the yeast fitness is ≤ 0.5.

On to U3A C27U A69C, for which the yeast fitness turned out to be 0.713.

With U3A G52C, the yeast fitness amounted to 0.645.

With U3A C30U A43C, the yeast fitness was found to be 0.554.

Regarding U3C A14C A40U, the yeast fitness was ≤ 0.5.

In the case of U3C A20U C30U A37G A70C, the yeast fitness came to 0.708.

Consider U3A C27U A36G, for which the yeast fitness is 0.594.

For U3A U7A C30U G50C U59C, the yeast fitness is ≤ 0.5.

For U3A U7A A15C C55G, the yeast fitness is ≤ 0.5.

Turning to U3A U13A, the yeast fitness worked out at 1.04.

With U3A U13G, the yeast fitness worked out at 0.729.

For U3A U13C, the yeast fitness stood at 0.955.

Take U3A U13G C22U A40U C66G: the yeast fitness worked out at 0.627.

As for U3C A37C C62G, the yeast fitness was 0.548.

Regarding U3A U35G A43U A57C, the yeast fitness is ≤ 0.5.

Turning to U3C A37C, the yeast fitness is 0.82.

Take U3A C27G C31U C33U A42C C49U: the yeast fitness was ≤ 0.5.

For the variant U3C A14G U19A, the yeast fitness is 0.761.

On to U3A C30G G38C A69C, for which the yeast fitness came to 0.671.

In the case of U3A U26C C31U A40C, the yeast fitness is ≤ 0.5.

Take U3A G48A: the yeast fitness came out at 0.844.

Regarding U3A G48C, the yeast fitness was 0.842.

In the case of U3A G58C C60U C66G, the yeast fitness is ≤ 0.5.

For the variant U3A U54G, the yeast fitness turned out to be 0.595.

As to U3C A20G C29G C55U, the yeast fitness is ≤ 0.5.

In the case of U3A U8A U13C C31G A40C, the yeast fitness was ≤ 0.5.

On to U3A U32A U59G, for which the yeast fitness was found to be 0.585.

Turning to U3A G9C G39A C55U A70C, the yeast fitness is ≤ 0.5.

U3C A15U C34U A43G G68A A69U: the yeast fitness was ≤ 0.5.

Take U3A U19C C22G C31G A69C: the yeast fitness was ≤ 0.5.

With U3A G50A, the yeast fitness is 0.853.

In the case of U3A G50C, the yeast fitness was 0.727.

As for U3A G9A A20G, the yeast fitness was determined as 0.665.

Regarding U3A G17A C22U U64C, the yeast fitness is ≤ 0.5.

In the case of U3A G38A A57U C62U, the yeast fitness was ≤ 0.5.

Consider U3A G9C A20G C29A G67U, for which the yeast fitness turned out to be 0.633.

On to U3A C49U G63A, for which the yeast fitness was 0.764.

With U3A G18C A43C G58C, the yeast fitness is ≤ 0.5.

For the variant U3A U16C C27G A36U G39C U53A A70G, the yeast fitness was ≤ 0.5.

Take U3A C24G C31U C62U A65C: the yeast fitness is ≤ 0.5.

On to U3A U16C C33G, for which the yeast fitness was found to be 0.661.

For U3A C24G U47C A57U, the yeast fitness was ≤ 0.5.

Regarding U3A G17A C22U A70C, the yeast fitness came to 0.528.

U3A G51A A65G A69C: the yeast fitness is 0.544.

Regarding U3A G10C A36U A40C C60G A70G, the yeast fitness was ≤ 0.5.

Turning to U3A G52A C60A A69G, the yeast fitness was ≤ 0.5.

For the variant U3A C31G C66U, the yeast fitness stood at 0.641.

As to U3A C31U A40C G48A G68C, the yeast fitness is ≤ 0.5.

Regarding U3A C24G C33G G51A U53A G56A G67C, the yeast fitness is ≤ 0.5.

In the case of U3A U19G A36C, the yeast fitness was ≤ 0.5.

As for U3A C46U G48A, the yeast fitness came to 0.695.

Turning to U3A U16C C46U C49U, the yeast fitness is ≤ 0.5.

As to U3A G68C A69C, the yeast fitness is ≤ 0.5.

For U3A G25A, the yeast fitness was 1.09.

With U3A G12A C24U A45U U64C, the yeast fitness is ≤ 0.5.

For the variant U3A G12A C24G C29U A36G, the yeast fitness is ≤ 0.5.

As for U3A U13G C22U A40U C55G A70G, the yeast fitness was ≤ 0.5.

Turning to U3A C46U G56C A69U, the yeast fitness is ≤ 0.5.

As for U3A G25A C49G A65G, the yeast fitness is ≤ 0.5.

Consider U3A U7A A69U, for which the yeast fitness is ≤ 0.5.

As for U3A C29G A40U G41C A42C, the yeast fitness is ≤ 0.5.

U3A U54G A57C: the yeast fitness was ≤ 0.5.

Regarding U3C A21G, the yeast fitness was determined as 0.962.

U3A C46A G63A A69C: the yeast fitness worked out at 0.731.

For the variant U3A G12A C46G, the yeast fitness stood at 0.657.

On to U3A C33U A45C, for which the yeast fitness is ≤ 0.5.

Turning to U3A C31U, the yeast fitness was 1.02.

With U3A C34U A43G C49A G52A, the yeast fitness is ≤ 0.5.

As for U3A U19C C61G, the yeast fitness was ≤ 0.5.

In the case of U3A G10A C27U A40U, the yeast fitness is ≤ 0.5.

U3A G41A A69U: the yeast fitness turned out to be 0.617.

As for U3C A21G C46G G50A, the yeast fitness is ≤ 0.5.

As for U3C A20C C46U C60U C61U, the yeast fitness stood at 0.759.

Consider U3A C55U G68C, for which the yeast fitness came out at 0.573.

For U3A U64C G68C, the yeast fitness was 0.586.

For the variant U3A C66G G68C, the yeast fitness came out at 0.623.

Take U3C A15G C49G: the yeast fitness is 0.556.

Consider U3A G38A G48A, for which the yeast fitness was 0.54.

On to U3A G41C U53G, for which the yeast fitness is ≤ 0.5.

Turning to U3A C24G C29U A36G, the yeast fitness is 0.639.

On to U3A U8A G25C C30A U54C, for which the yeast fitness was ≤ 0.5.

With U3A C29G A57G, the yeast fitness is ≤ 0.5.

In the case of U3C A14U A20C C30G G58A A65G, the yeast fitness was ≤ 0.5.

With U3C A21C A65C, the yeast fitness was ≤ 0.5.

As to U3A G12A A14U C46A, the yeast fitness was ≤ 0.5.

For the variant U3A G9A U28G, the yeast fitness is ≤ 0.5.

As for U3A G51A U53C, the yeast fitness worked out at 0.648.

As for U3A C46A G56A, the yeast fitness was determined as 0.713.

As to U3C A21G C49U, the yeast fitness was 1.02.

On to U3A C31A C34A A37C, for which the yeast fitness was determined as 0.661.

With U3A G10A C30U C60G, the yeast fitness is ≤ 0.5.

In the case of U3A G25A A69C, the yeast fitness stood at 0.773.

For the variant U3A U8C A14C C61U, the yeast fitness is ≤ 0.5.

Turning to U3A G25C G67C, the yeast fitness worked out at 0.567.

With U3A G23C, the yeast fitness stood at 0.653.

With U3A C29U U59G C66U, the yeast fitness was ≤ 0.5.

On to U3A C46A, for which the yeast fitness worked out at 1.05.

With U3A C27G C31U C33U A42C, the yeast fitness is ≤ 0.5.

With U3A C49U A65G, the yeast fitness came out at 0.711.

On to U3A U26C C31U G52A, for which the yeast fitness was ≤ 0.5.

Consider U3A G6A A37C C55G G58C, for which the yeast fitness was ≤ 0.5.

Consider U3C A40C, for which the yeast fitness amounted to 0.935.

Regarding U3A G9A A14C C55U A70G, the yeast fitness was ≤ 0.5.

Consider U3A C29G G52A C66G, for which the yeast fitness is ≤ 0.5.

As for U3A G12C A21C A36C G68C, the yeast fitness was ≤ 0.5.

With U3A G10C C24G A37U G38A G48C, the yeast fitness was ≤ 0.5.

In the case of U3A G6C C55U G63A, the yeast fitness is ≤ 0.5.

Turning to U3C A20U A69G, the yeast fitness is 0.612.

Regarding U3A G12C U19C, the yeast fitness was ≤ 0.5.

As for U3A C46U A69C, the yeast fitness worked out at 0.76.

As to U3A C24U C30U, the yeast fitness was ≤ 0.5.

In the case of U3C A20G U64A A65G, the yeast fitness was ≤ 0.5.

Regarding U3A G12C U28C G56A C60G, the yeast fitness is ≤ 0.5.

U3C A37U G52A: the yeast fitness was ≤ 0.5.

On to U3C A15G G23A C60U G68C, for which the yeast fitness was ≤ 0.5.

Take U3A U19A A57G: the yeast fitness is 0.751.

Take U3A C31U U53A: the yeast fitness amounted to 0.518.

With U3C A37C C49U, the yeast fitness was 0.681.

In the case of U3A C46G U47C, the yeast fitness worked out at 0.675.

As to U3A C62U, the yeast fitness came to 0.961.

As to U3A U35A C60G, the yeast fitness was 0.593.

Regarding U3A U8G C27A C61A G67A, the yeast fitness is ≤ 0.5.

Consider U3A C29U C31A A40C, for which the yeast fitness turned out to be 0.631.

With U3A C24U A40U G50C A70U, the yeast fitness was ≤ 0.5.

U3A G17A C22U C46G: the yeast fitness was ≤ 0.5.

For U3C A15C A43G C46G C66G A69G, the yeast fitness is ≤ 0.5.

Consider U3A C30G C33U, for which the yeast fitness was determined as 0.536.

As for U3A U16C A20C A45G, the yeast fitness is ≤ 0.5.

Turning to U3A G9C G67C, the yeast fitness was ≤ 0.5.

Consider U3A U16A C22U U35A A36C G38U G48C, for which the yeast fitness is ≤ 0.5.

U3A G44C: the yeast fitness worked out at 0.879.

Consider U3A C24U, for which the yeast fitness was 0.765.

Turning to U3A C24G, the yeast fitness was 0.645.

For the variant U3A C31U G63C G67C A69U, the yeast fitness turned out to be 0.558.

In the case of U3A G38C, the yeast fitness is 0.611.

Regarding U3A G9C C27G, the yeast fitness was ≤ 0.5.

Take U3A C30G U64A A69C: the yeast fitness was ≤ 0.5.

Turning to U3A G10C A36U A40C A65G, the yeast fitness is ≤ 0.5.

Regarding U3A G9A A15C C27U A57U C62A, the yeast fitness came to 0.667.

As for U3C A20C G23C G56C A65C G68A, the yeast fitness is ≤ 0.5.

On to U3C A21G A43U, for which the yeast fitness was determined as 0.989.

As to U3A G6A U16A C24G A37U C49U C62U, the yeast fitness was found to be 0.61.

For the variant U3A C24U A45C, the yeast fitness was 0.688.

U3A U26C: the yeast fitness was 0.884.

With U3A U19A A70C, the yeast fitness was found to be 0.812.

U3A C24G C29U A36G A43U: the yeast fitness is ≤ 0.5.

Turning to U3A U16C, the yeast fitness is 0.824.

Regarding U3A C49A A69U, the yeast fitness turned out to be 0.558.

On to U3A U13C C29A A43G, for which the yeast fitness is ≤ 0.5.

Consider U3C A20U U64A, for which the yeast fitness amounted to 0.594.

Consider U3A C31U A45U G68C, for which the yeast fitness is ≤ 0.5.

On to U3A G17A C22U A43C A69C, for which the yeast fitness is ≤ 0.5.

For U3A C27G, the yeast fitness amounted to 0.643.

Take U3A C27A: the yeast fitness was 0.86.

Regarding U3A U16G C46U U54A, the yeast fitness is ≤ 0.5.

Take U3A G10C A36U A40C: the yeast fitness was ≤ 0.5.

For the variant U3A U8A C31G A40C G58C C62A G68A, the yeast fitness is ≤ 0.5.

For the variant U3A G18A C22U C61A, the yeast fitness is ≤ 0.5.

U3A U16C A20C G67A: the yeast fitness was found to be 0.541.

On to U3A C27G C62U A65U, for which the yeast fitness was ≤ 0.5.
